# Measurements: ChEMBL document CHEMBL1125493, “HIV-1 neutralization and tumor cell proliferation inhibition in vitro by simplified analogues of pyrido[4,3,2-mn]thiazolo[5,4-b]acridine marine alkaloids” (J Med Chem, 1992)
# Key:
# [1] = Calu3 lung tumor cell proliferation inhibition by the compound in vitro at a concentration of 0.6 uM.; type: functional, Homo sapiens
# Procedure, shortened: (§1)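 Tumor cells grown in RPMI-1640 in 1% agar with 5% fetal bovine serum, exposed to the specified concentrations for 1 week. Viability was assessed against a control given distilled water in place of drug. 5-Fluorouracil served as the positive cytotoxic standard. Results are reported as concentration-dependent cell survival.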
# [2] = Calu3 lung tumor cell proliferation inhibition by the compound in vitro at a concentration of 6.0 uM.; type: functional, Homo sapiens; procedure, shortened: as §1
# [3] = Calu3 lung tumor cell proliferation inhibition by the compound in vitro at a concentration of 60 uM.; type: functional, Homo sapiens; procedure, shortened: as §1
# COLO 320DM [4] = assay: COLO 320DM colon tumor cell proliferation inhibition by the compound in vitro at a concentration of 0.6 uM.; type: functional, Homo sapiens; procedure, shortened: as §1
# COLO 320DM [5] = assay: COLO 320DM colon tumor cell proliferation inhibition by the compound in vitro at a concentration of 6.0 uM.; type: functional, Homo sapiens; procedure, shortened: as §1
# COLO 320DM [6] = assay: COLO 320DM colon tumor cell proliferation inhibition by the compound in vitro at a concentration of 60 uM.; type: functional, Homo sapiens; procedure, shortened: as §1
# [7] = system: Human immunodeficiency virus 1; assay: Inhibitory effect (100 uM) against HIV-1 in human peripheral blood monocyte cells(PBMC) (EC50 ->28.6 ug/mL); type: functional
# [8] = system: Human immunodeficiency virus 1; assay: Protection of MT-4 lymphocytes by the compound against HIV-1 infectivity in vitro at a concentration of 100 ug/mL (0.35 uM/mL); type: functional
# Procedure, shortened: (§2)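 Virus (HIV-1 Molt IIIB, ~2 × 10^4 TCID50) preincubated with compound 1 h at 37 °C, 5% CO2. Then added to MT-4 cells (5 × 10^5 cells/well) and cultured at 37 °C. Trypan blue viability counts taken on days 4 and 7, triplicate at each concentration. Controls were infected and uninfected cells. Reported as % viable (surviving) MT-4 cells.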
# [9] = system: Human immunodeficiency virus 1; assay: Protection of MT-4 lymphocytes by the compound against HIV-1 infectivity in vitro at a concentration of 200 ug/mL (0.70 uM/mL); type: functional; procedure, shortened: as §2
# [10] = system: Human immunodeficiency virus 1; assay: Protection of MT-4 lymphocytes by the compound against HIV-1 infectivity in vitro at a concentration of 400 ug/mL (1.4 uM/mL); type: functional; procedure, shortened: as §2
# [11] = system: Human immunodeficiency virus 1; assay: Percent HIV-1 bound to H-9 cells at a concentration of 100(ug/mL).; type: functional
# Procedure, shortened: (§3)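 HIV-1 Molt IIIB (50 μL) incubated overnight with compound at 100 μg/mL, then with uninfected H-9 cells 2 h at 37 °C. Washed; stained with HIV-positive human serum (1:100) then FITC anti-human IgG (1:10), 30 min at 4 °C each. Formaldehyde-fixed (0.5%) and analysed by flow cytometry for % virus bound and % binding inhibition.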
# [12] = system: Human immunodeficiency virus 1; assay: Inactivation of HIV-MN strain in MT-4 lymphocytes in vitro at a concentration of 100 ug/mL (0.35 uM/mL).; type: functional
# Procedure, shortened: (§4)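 Compound (50 μL) was mixed with 50 μL of HIV-1 Molt IIIB or HIV-MN inoculum in RPMI 1640 for 1 h at room temperature. The mixture was added to 5 × 10^4 MT-4 cells and kept 7 days at 37 °C, 5% CO2. MTT (5.0 mg/mL) was added for 4 h, the reaction was stopped with 0.04 N HCl/2-propanol, and OD was read at 570 nm. % inactivation was calculated from OD relative to uninfected cells and untreated virus, mean of three.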
# [13] = system: Human immunodeficiency virus 1; assay: Inactivation of HIV-MN strain in MT-4 lymphocytes in vitro at a concentration of 200 ug/mL (0.70 uM/mL).; type: functional; procedure, shortened: as §4
# [14] = system: Human immunodeficiency virus 1; assay: Inactivation of HIV-MN strain in MT-4 lymphocytes in vitro at a concentration of 400 ug/mL (1.40 uM/mL).; type: functional; procedure, shortened: as §4
# [15] = system: Human immunodeficiency virus 1; assay: Inactivation of HIV-MoltIIIB strain in MT-4 lymphocytes in vitro at a concentration of 100 ug/mL (0.35 uM/mL).; type: functional; procedure, shortened: as §4
# [16] = system: Human immunodeficiency virus 1; assay: Inactivation of HIV-MoltIIIB strain in MT-4 lymphocytes in vitro at a concentration of 200 ug/mL (0.70 uM/mL).; type: functional; procedure, shortened: as §4
# [17] = system: Human immunodeficiency virus 1; assay: Inactivation of HIV-MoltIIIB strain in MT-4 lymphocytes in vitro at a concentration of 400 ug/mL (1.4 uM/mL).; type: functional; procedure, shortened: as §4
# [18] = system: Human immunodeficiency virus 1; assay: Percent inhibition of HIV-1 binding to H-9 cells at a concentration of 100(ug/mL).; type: functional; procedure, shortened: as §3
# [19] = system: Human immunodeficiency virus 1; assay: Inhibitory effect against HIV-1 induced cytopathic effects(HIV-1 neutralization) in MT-4 lymphocytes at a concentration of 100 ug/mL (0.3500 uM/mL).; type: functional
# Procedure, shortened: (§5)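 HIV-1 Molt IIIB (~2 × 10^4 TCID50 in 100 μL) preincubated 1 h at 37 °C with a single compound dose, then added to MT-4 cells (5 × 10^5 cells/well, 1 mL). Cultured at 37 °C, 5% CO2. Viable cells counted by trypan blue exclusion on days 4 and 7. Triplicates; % viable cells. Controls: infected cells (positive), uninfected cells (negative).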
# MT4 [20] = assay: Cytotoxic effect in cultured MT-4 lymphocytes at a concentration of 100 ug/mL (0.3500 uM/mL).; type: functional, Homo sapiens
# Procedure, shortened: (§6)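 MT-4 cells at 5 × 10^4 cells/well, 1 mL total, cultured with compound diluted in RPMI 1640 with 10% FBS, 10 mM HEPES, penicillin/streptomycin and 2 mM glutamine, at 37 °C under 5% CO2. Viability was scored by trypan blue exclusion on days 4 and 7, in triplicate, as % viable cells.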
# MCF7 [21] = assay: […] breast tumor cell proliferation inhibition by the compound in vitro at a concentration of 0.6 uM.; type: functional, Homo sapiens
# Procedure, shortened: (§7)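 Breast tumor cells treated with specified compound concentrations in RPMI-1640 in 1% agar with 5% FBS for 1 week. Viability compared with a control given distilled water in place of drug; 5-fluorouracil as standard cytotoxic drug. Reported as concentration-dependent cell survival.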
# MCF7 [22] = assay: […] breast tumor cell proliferation inhibition by the compound in vitro at a concentration of 6.0 uM.; type: functional, Homo sapiens; procedure, shortened: as §7
# MCF7 [23] = assay: […] breast tumor cell proliferation inhibition by the compound in vitro at a concentration of 60 uM.; type: functional, Homo sapiens; procedure, shortened: as §7
# MT4 [24] = assay: Cytotoxic effect in cultured MT-4 lymphocytes at a concentration of 10 ug/mL (0.0350 uM/mL).; type: functional, Homo sapiens; procedure, shortened: as §6
# MT4 [25] = assay: Cytotoxic effect in cultured MT-4 lymphocytes at a concentration of 2 ug/mL (0.0070 uM/mL).; type: functional, Homo sapiens; procedure, shortened: as §6
# [26] = system: Human immunodeficiency virus 1; assay: Inhibitory effect (100 uM) against HIV-1 in human peripheral blood monocyte cells(PBMC) (EC50 ->34.5 ug/mL); type: functional
# [27] = system: Human immunodeficiency virus 1; assay: Inhibitory effect against HIV-1 induced cytopathic effects(HIV-1 neutralization) in MT-4 lymphocytes at a concentration of 100 ug/mL (0.2900 uM/mL).; type: functional; procedure, shortened: as §5
# MT4 [28] = assay: Cytotoxic effect in cultured MT-4 lymphocytes at a concentration of 10 ug/mL (0.0290 uM/mL).; type: functional, Homo sapiens; procedure, shortened: as §6
# MT4 [29] = assay: Cytotoxic effect in cultured MT-4 lymphocytes at a concentration of 100 ug/mL (0.2900 uM/mL).; type: functional, Homo sapiens; procedure, shortened: as §6
# MT4 [30] = assay: Cytotoxic effect in cultured MT-4 lymphocytes at a concentration of 2 ug/mL (0.0060 uM/mL).; type: functional, Homo sapiens; procedure, shortened: as §6
# MT4 [31] = assay: Cytotoxic effect in cultured MT-4 lymphocytes at a concentration of 2 ug/mL (0.0080 uM/mL).; type: functional, Homo sapiens; procedure, shortened: as §6
# [32] = system: Human immunodeficiency virus 1; assay: Inhibitory effect against HIV-1 induced cytopathic effects(HIV-1 neutralization) in MT-4 lymphocytes at a concentration of 100 ug/mL (0.2000 uM/mL).; type: functional; procedure, shortened: as §5
# MT4 [33] = assay: Cytotoxic effect in cultured MT-4 lymphocytes at a concentration of 10 ug/mL (0.0200 uM/mL).; type: functional, Homo sapiens; procedure, shortened: as §6
# MT4 [34] = assay: Cytotoxic effect in cultured MT-4 lymphocytes at a concentration of 100 ug/mL (0.2000 uM/mL).; type: functional, Homo sapiens; procedure, shortened: as §6
# MT4 [35] = assay: Cytotoxic effect in cultured MT-4 lymphocytes at a concentration of 2 ug/mL (0.0040 uM/mL).; type: functional, Homo sapiens; procedure, shortened: as §6
smiles,measurement,setting,value
O=C([O-])CSc1ccc2nc3ccccc3c(O)c2c1.[Na+],Viability,[1],113%
same,Viability,[2],48%
same,Viability,[3],0%
same,Viability,COLO 320DM [4],110%
same,Viability,COLO 320DM [5],41%
same,Viability,COLO 320DM [6],0%
same,Inhibition,[7],31%
same,Survival,[8],72.7%
same,Survival,[9],81.4%
same,Survival,[10],84.2%
same,Bound,[11],22.4%
same,Inactivation,[12],13.1%
same,Inactivation,[13],40.5%
same,Inactivation,[14],25%
same,Inactivation,[15],21%
same,Inactivation,[16],100%
same,Inactivation,[17],74.3%
same,Inhibition,[18],32.7%
same,Viability,[19],70.9%
same,Viability,MT4 [20],92.6%
same,Viability,MCF7 [21],85%
same,Viability,MCF7 [22],19%
same,Viability,MCF7 [23],0%
same,Viability,MT4 [24],93.3%
same,Viability,MT4 [25],96.7%
Nc1nc2cc3c(O)c4ccccc4nc3cc2[nH]1,Inhibition,[26],33%
same,Viability,[27],12.5%
same,Viability,MT4 [28],88.8%
same,Viability,MT4 [29],81.5%
same,Viability,MT4 [30],90%
Cc1nc2cc3nc4ccccc4cc3cc2s1.Cl,Viability,MT4 [31],85%
CCN(CC)CCCC(C)Nc1c2ccc(Cl)cc2nc2ccc(OC)cc12.Cl.Cl (stereo not given) [QUINACRINE DIHYDROCHLORIDE],Viability,[32],0%
same,Viability,MT4 [33],88.2%
same,Viability,MT4 [34],82.1%
same,Viability,MT4 [35],93.6%
